Active and inactive are the calls of the source. The calls are words filed in the database; no cut-off is given here.
How the values were obtained:
Plasma [1] = test: AUC (0 to 24 hrs) in mouse plasma at 20 mg/kg, ip; type: ADME, organism-based; parameters: dose 20 mg/kg, time < 24 hr, route intraperitoneal; settings: in vivo
[2] = target: Survival motor neuron protein (Homo sapiens) (UniProt Q16637); test: Stabilization of human SMN protein expressed in HEK293 cells expressing SMN2 promoter after 24 hrs by luciferase reporter gene assay relative to control; type: cell-based
In short: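 SMN2-luc reporter cells seeded at 25,000/well overnight, then treated 24 h with six doses (3-fold serial dilutions, top final 10 or 30 μM), 0.1% DMSO. Firefly and Renilla luciferase read by dual-luciferase assay, normalized to DMSO as percent; EC50 and maximal activation from curves. Mean ± SEM, ≥3 trials.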

SH-SY5Y = test: Cytotoxicity against human SH-SY5Y cells assessed as reduction in cell viability at 100 times EC50 concentration after 48 hrs by CellTiter 96 AQueous one solution cell proliferation assay; type: cell-based
In short: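 SH-SY5Y cells seeded at 10,000/well, next day treated with graded compound doses in duplicate for 48 h, 0.2% DMSO constant; CellTiter 96 AQueous One reagent added for the last 4 h; cycloheximide 200 ng/mL as toxicity control.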

HEK293 [3] = test: Effect on human luciferase-tagged SMN mRNA expressed in HEK293 cells assessed as SMN exon 7 included transcript at 1 and 10 uM after 24 hrs by qRT-PCR relative to GAPDH mRNA expression; type: cell-based
In short: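 SMN2-luciferase reporter cells treated with compound; total RNA isolated with Trizol, DNase I treated and reverse transcribed. SYBR Green qPCR for SMN exon 7-included and full-length transcripts, with GAPDH as reference.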

[4] = Half life in mouse liver microsomes; type: ADME, microsome; settings: liver microsomes
In short: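 Compound stability in mouse and human liver microsomes, expressed as half-life in min.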

[5] = target: Survival motor neuron protein (Homo sapiens) (UniProt Q16637); test: Stabilization of SMN protein in 3813T fibroblasts derived from human SMA patient assessed as increase in SMN protein level after 48 hrs by SDS-PAGE and immunoblot
In short: (§1)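 hTERT-immortalized SMA patient 3813T fibroblasts seeded at 6000/well, next day dosed for 48 h at indicated concentrations, 0.1% DMSO. Lysed in boiling buffer (150 mM NaCl, 10 mM Tris pH 8.0, 2% SDS), run on 10% SDS-PAGE, SMN immunoblotted, normalized to tubulin or actin as fold over DMSO; one-way ANOVA with Dunnett.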

CYP2D6 = CYP2D6 (Homo sapiens, UniProt P10635); test: Inhibition of CYP2D6 (unknown origin) at 10 uM; type: ADME
Renilla = test: Effect on renilla recombinant luciferase protein
CYP1A2 = target: T1, CYP1A2 (Homo sapiens, UniProt P05177); test: Inhibition of CYP1A2 (unknown origin) at 10 uM; type: ADME
T1 sequence (P05177 whole entry): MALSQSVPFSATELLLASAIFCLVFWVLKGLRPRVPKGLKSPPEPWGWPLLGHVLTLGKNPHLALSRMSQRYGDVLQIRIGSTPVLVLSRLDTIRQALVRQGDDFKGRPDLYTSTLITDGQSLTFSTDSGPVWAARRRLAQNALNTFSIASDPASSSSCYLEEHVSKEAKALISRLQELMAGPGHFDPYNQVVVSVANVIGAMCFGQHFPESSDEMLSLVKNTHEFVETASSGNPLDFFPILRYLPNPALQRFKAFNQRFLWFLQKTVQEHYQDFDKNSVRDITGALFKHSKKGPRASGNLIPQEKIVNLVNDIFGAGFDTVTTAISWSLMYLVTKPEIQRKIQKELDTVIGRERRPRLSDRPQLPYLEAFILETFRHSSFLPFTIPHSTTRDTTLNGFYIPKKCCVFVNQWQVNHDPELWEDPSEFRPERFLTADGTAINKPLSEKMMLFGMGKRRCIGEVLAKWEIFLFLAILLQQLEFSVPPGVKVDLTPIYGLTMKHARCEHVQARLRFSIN

[6] = Fraction unbound in mouse plasma; type: ADME, cell-free
In short: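 Plasma protein binding measured in mouse and human plasma and expressed as percent free.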

Plasma [7] = test: Half life in mouse plasma after 60 mins; type: ADME, cell-free; settings: 1 h
HEK293 [8] = test: Effect on luciferase expression in human HEK293 cells expressing SV40 promoter at 10 to 30 uM after 24 hrs by luciferase reporter gene assay; type: ADME, cell-based; settings: hek293, 24 h
[9] = Drug degradation in 0.1 to 1 N HCL after 1 to 24 hrs by LC-MS method
In short: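 Compound held in 0.1 N and 1 N HCl at 37 °C for 24 h; aliquots taken at 1, 2, 4, 6 and 24 h and analysed by LCMS for percent degradation.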

Plasma [10] = test: Tmax in mouse plasma at 20 mg/kg, ip; type: ADME, organism-based; settings: in vivo
HEK293 [11] = test: Effect on cycloheximide-induced reduction in basal level of polyubiquitinated protein level in HEK293 cells at 1 uM pretreated for 2 hrs followed by cycloheximide addition measured after 6 hrs by SDS-PAGE analysis; type: functional, cell-based; settings: Homo sapiens
In short: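 HEK293 cells pretreated 2 h with test compound or MG-132 (1 and 10 μM), then DMSO or cycloheximide (10 μM) added and incubated a further 6 h; final DMSO 0.2%. Lysates run on 4–15% gradient SDS-PAGE; anti-ubiquitin blot for polyubiquitinated proteins, tubulin as loading control.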

Plasma [12] = test: Half life in mouse plasma at 20 mg/kg, po; type: ADME, organism-based; settings: in vivo
Plasma [13] = test: AUC (0 to 24 hrs) in mouse plasma at 20 mg/kg, po; type: ADME, organism-based; parameters: dose 20 mg/kg, time < 24 hr, route oral; settings: in vivo
[14] = target: Voltage-gated inwardly rectifying potassium channel KCNH2 (Homo sapiens, UniProt Q12809); test: Inhibition of human ERG at 10 uM
[15] = target: Survival motor neuron protein (Homo sapiens) (UniProt Q16637); test: Stabilization of human SMN protein expressed in HEK293 cells expressing SMN2 promoter assessed as additive effect on SMN stabilization in presence of 0.1: 0.3 to 10:30 ratio of LDN-76070 to compound after 24 hrs by luciferase reporter gene assay; type: cell-based
In short: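 SMN2 reporter cells exposed 24 h to the two compounds alone or combined at constant ratio, DMSO held at 0.2%, and SMN-luc read. Theoretical additive effect taken as the sum of the single-agent activities.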

[16] = target: Survival motor neuron protein (Homo sapiens) (UniProt Q16637); test: Stabilization of SMN protein in 3813T fibroblasts derived from human SMA patient assessed as increase in SMN protein level at 2 uM after 48 hrs by SDS-PAGE and immunoblot; in short: as §1
HEK293 [17] = test: Effect on p62 level in HEK293 cells at 10 uM after 8 hrs by immunoblot analysis; type: functional, cell-based; settings: Homo sapiens
In short: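 HEK293 cells exposed 8 h to DMSO, compound or chloroquine; LC3 and p62 assessed by immunoblot.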

[18] = target: Survival motor neuron protein (Homo sapiens) (UniProt Q16637); test: Stabilization of human luc fused SMN protein expressed in HEK293 cells at 10 uM after 24 hrs in presence of 10 uM cycloheximide by luciferase reporter gene assay; type: cell-based
In short: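 SMN2-luciferase reporter cells were maintained in high-glucose DMEM with 10% FBS, Pen/Strep and hygromycin at 37 °C. They were treated at the same time with cycloheximide (10 μM), to block protein synthesis, and with compound or DMSO. Cells were lysed at set time points, and SMN2-luc (firefly) and Renilla-luc activities were read by dual-luciferase assay.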

Plasma [19] = test: Half life in mouse plasma at 20 mg/kg, ip; type: ADME, organism-based; settings: in vivo

Chain of Survival motor neuron protein (Homo sapiens) (Q16637 whole entry, the tested form may be a part): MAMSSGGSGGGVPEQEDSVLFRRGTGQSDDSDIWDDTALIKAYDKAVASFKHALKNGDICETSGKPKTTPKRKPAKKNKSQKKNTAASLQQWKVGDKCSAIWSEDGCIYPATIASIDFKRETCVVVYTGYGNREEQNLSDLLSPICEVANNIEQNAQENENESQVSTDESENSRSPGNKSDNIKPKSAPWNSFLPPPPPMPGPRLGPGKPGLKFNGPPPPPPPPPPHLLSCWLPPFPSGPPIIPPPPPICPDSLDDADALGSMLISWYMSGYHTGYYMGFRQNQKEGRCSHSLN
Chain of CYP2D6 (P10635 whole entry): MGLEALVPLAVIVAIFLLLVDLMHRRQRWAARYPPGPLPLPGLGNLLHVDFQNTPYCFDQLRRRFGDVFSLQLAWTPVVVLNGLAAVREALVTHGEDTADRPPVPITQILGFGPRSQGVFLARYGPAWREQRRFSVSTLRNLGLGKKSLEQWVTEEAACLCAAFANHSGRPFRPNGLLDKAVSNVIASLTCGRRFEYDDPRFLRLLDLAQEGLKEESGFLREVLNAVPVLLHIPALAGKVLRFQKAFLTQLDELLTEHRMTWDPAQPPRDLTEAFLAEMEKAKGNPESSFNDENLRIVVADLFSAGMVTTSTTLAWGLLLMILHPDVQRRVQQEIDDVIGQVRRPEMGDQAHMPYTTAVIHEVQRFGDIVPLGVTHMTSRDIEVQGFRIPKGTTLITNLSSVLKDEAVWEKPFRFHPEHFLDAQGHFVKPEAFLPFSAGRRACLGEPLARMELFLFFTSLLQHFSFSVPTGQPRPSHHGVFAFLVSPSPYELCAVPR
Chain of Voltage-gated inwardly rectifying potassium channel KCNH2 (Q12809 whole entry): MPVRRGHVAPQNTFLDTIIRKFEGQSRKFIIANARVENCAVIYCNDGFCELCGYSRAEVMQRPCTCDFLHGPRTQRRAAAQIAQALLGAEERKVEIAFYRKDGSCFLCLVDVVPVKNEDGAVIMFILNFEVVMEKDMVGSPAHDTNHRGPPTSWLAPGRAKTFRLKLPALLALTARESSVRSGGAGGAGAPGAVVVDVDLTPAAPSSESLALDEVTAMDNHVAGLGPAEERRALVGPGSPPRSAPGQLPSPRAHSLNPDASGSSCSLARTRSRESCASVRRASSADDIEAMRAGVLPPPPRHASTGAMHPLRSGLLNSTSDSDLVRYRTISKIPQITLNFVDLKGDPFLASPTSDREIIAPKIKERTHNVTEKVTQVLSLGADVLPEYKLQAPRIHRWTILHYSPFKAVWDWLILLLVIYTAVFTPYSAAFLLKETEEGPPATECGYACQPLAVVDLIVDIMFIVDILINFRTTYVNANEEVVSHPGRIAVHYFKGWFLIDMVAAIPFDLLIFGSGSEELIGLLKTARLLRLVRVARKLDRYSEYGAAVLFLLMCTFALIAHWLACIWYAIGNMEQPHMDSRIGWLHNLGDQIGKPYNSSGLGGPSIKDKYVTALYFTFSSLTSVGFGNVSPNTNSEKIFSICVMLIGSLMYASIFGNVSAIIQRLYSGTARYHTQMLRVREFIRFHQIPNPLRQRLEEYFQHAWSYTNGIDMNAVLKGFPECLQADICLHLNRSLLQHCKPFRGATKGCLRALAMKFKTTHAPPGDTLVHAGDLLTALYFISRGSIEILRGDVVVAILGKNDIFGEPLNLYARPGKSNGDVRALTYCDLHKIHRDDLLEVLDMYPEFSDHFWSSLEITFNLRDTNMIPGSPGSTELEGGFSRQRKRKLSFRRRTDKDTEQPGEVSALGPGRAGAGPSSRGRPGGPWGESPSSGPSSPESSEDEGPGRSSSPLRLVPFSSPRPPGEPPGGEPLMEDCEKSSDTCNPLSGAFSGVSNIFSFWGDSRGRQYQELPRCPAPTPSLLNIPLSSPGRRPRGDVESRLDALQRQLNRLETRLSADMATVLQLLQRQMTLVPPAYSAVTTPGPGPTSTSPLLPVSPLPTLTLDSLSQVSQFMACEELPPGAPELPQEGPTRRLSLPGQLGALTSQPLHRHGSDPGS

- AUC (Plasma [1]): 34291 ng·h/mL
- half-life [4]: 0.65 h
- inhibition at 10 µM (CYP2D6): < 50%
- Activity (Renilla): inactive
- inhibition at 10 µM (CYP1A2): < 50%
- fraction unbound [6]: 0.047
- t1/2 (Plasma [7]): 5.43 h
- Tmax (Plasma [10]): 0.5 h
- t1/2 (Plasma [12]): 3.4 h
- AUC (Plasma [13]): 1641 ng·h/mL
- t1/2 (Plasma [19]): 2.2 h
SMILES: O=C(Nc1ncc(C2(O)CCC2)s1)c1ccc(F)c(Cl)c1
- Activity [2]: 190%
- Activity (SH-SY5Y): Non-Toxic
- Activity (HEK293 [3]): inactive
- Activity [5]: Dose-dependent effect
- Activity (HEK293 [8]): Non-Toxic
- Drug degradation [9]: < 5%
- Activity (HEK293 [11]): inactive
- inhibition (INH) [14]: Not Active
- Activity [15]: Active
- fold change (FC) [16]: 2
- Activity (HEK293 [17]): inactive
- Activity [18]: Active

— ChEMBL document CHEMBL4020760, “Discovery of a Small Molecule Probe That Post-Translationally Stabilizes the Survival Motor Neuron Protein for the Treatment of Spinal Muscular Atrophy” (J Med Chem, 2017)
